Reference: ChEMBL document CHEMBL4373658, “Scaffold hybridization strategy towards potent hydroxamate-based inhibitors of Flaviviridae viruses and Trypanosoma species” (Medchemcomm, 2019)
Activity calls are given as the source filed them. The rule behind the calls is not given here.

Key:
[1] = system: Trypanosoma brucei; assay: Antitrypanosomal activity against Trypanosoma brucei 221 bloodstream form assessed as inhibition of growth incubated for 4 days by resazurin dye based fluorescence assay; assay type: functional, organism-based; details: Trypanosoma brucei, 221, 96 h
[2] = Cytotoxicity against human HuH5.2 cells assessed as reduction in cell viability incubated for 72 hrs by measuring intracellular ATP levels
[3] = Selectivity index, ratio of CC50 for human Huh5.2 cells to EC50 for HCV genotype 1b Con1; assay type: toxicity; details: read-out: Ratio CC50/EC50
Outline: (§1)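 Viability read as intracellular ATP, not MTT: 10^4 Huh5-2 cells/well, after 24 h exposed to compounds 72 h at 37 °C, 5% CO2, lysed, luminescent ATP kit read, ATP normalized to protein. CC50 versus DMSO control via nonlinear regression of log concentration; mean ± SD of three independent experiments in triplicate. SI = CC50/EC50.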

[4] = Selectivity index, ratio of CC50 for human Huh5.2 cells to EC50 for HCV genotype 4a ED43; assay type: toxicity; details: read-out: Ratio CC50/EC50; outline: as §1
[5] = system: Hepatitis C virus; assay: Antiviral activity against HCV genotype 4a ED43 infected in human HuH7.5 cells assessed as reduction in viral replication incubated for 3 days by luciferase reporter gene assay; assay type: functional, organism-based, Hepacivirus hominis; details: subtype 4a ED43, Huh7.5, 72 h
Outline: (§2)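 Stable subgenomic replicon cell lines (Huh5-2 HCV 1b Con1 firefly luciferase; Huh7.5-3a S52, Huh7.5-4a ED43; Huh7-D2 DENV2 16681 Renilla luciferase) seeded 1×10^4 cells/well, 24 h at 37 °C, then serial compound dilutions in complete DMEM without G418 for 3 days at 37 °C. Lysate F-Luc or R-Luc (12 μM coelenterazine, pH 7.4 buffer) normalized to Bradford protein, expressed as % of DMSO control. EC50 from nonlinear regression of log concentration.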

[6] = Cytotoxicity against rat L6 cells assessed as reduction in cell viability incubated for 6 days by resazurin dye based fluorescence assay
Outline: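 Rat skeletal myoblast L6 cells seeded in triplicate at 1 × 10⁴ mL⁻¹ in growth medium containing a range of compound concentrations, 6 days at 37 °C; resazurin added, 8 h further, fluorescence read. CC50 = concentration giving 50% growth inhibition; mean of triplicate experiments ± SEM.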

[7] = system: Trypanosoma cruzi; assay: Antitrypanosomal activity against Trypanosoma cruzi strain CL Brener epimastigotes form assessed as inhibition of growth incubated for 4 days by resazurin dye based fluorescence assay; assay type: functional, organism-based; details: 96 h
[8] = Selectivity index, ratio of CC50 for rat L6 cells to EC50 for Trypanosoma brucei 221 bloodstream form; assay type: toxicity; details: read-out: Ratio CC50/EC50
Outline: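 T. brucei strain 221 bloodstream forms in modified Iscove's medium diluted to 2.5 × 10⁴ mL⁻¹, eight-point concentration curves at 37 °C; resazurin added after 48 h, further 16 h incubation; fluorescence at excitation 545 nm, emission 590 nm. EC50 and EC90 from triplicate experiments. SI = L6 CC50/EC50.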

[9] = system: Hepatitis C virus; assay: Antiviral activity against HCV genotype 1b Con1 infected in human HuH5.2 cells assessed as reduction in viral replication incubated for 3 days by luciferase reporter gene assay; assay type: functional, organism-based, Hepacivirus hominis; details: subtype 1b Con1, Huh-5-2, 72 h; outline: as §2
[10] = biological target: RNA-directed RNA polymerase (Hepacivirus hominis, UniProt O39930); assay: Inhibition of HCV genotype 1b NS5B RNA dependent RNA polymerase; design: species or system Hepatitis C virus subtype 1b
Chain of RNA-directed RNA polymerase (O39930 whole entry): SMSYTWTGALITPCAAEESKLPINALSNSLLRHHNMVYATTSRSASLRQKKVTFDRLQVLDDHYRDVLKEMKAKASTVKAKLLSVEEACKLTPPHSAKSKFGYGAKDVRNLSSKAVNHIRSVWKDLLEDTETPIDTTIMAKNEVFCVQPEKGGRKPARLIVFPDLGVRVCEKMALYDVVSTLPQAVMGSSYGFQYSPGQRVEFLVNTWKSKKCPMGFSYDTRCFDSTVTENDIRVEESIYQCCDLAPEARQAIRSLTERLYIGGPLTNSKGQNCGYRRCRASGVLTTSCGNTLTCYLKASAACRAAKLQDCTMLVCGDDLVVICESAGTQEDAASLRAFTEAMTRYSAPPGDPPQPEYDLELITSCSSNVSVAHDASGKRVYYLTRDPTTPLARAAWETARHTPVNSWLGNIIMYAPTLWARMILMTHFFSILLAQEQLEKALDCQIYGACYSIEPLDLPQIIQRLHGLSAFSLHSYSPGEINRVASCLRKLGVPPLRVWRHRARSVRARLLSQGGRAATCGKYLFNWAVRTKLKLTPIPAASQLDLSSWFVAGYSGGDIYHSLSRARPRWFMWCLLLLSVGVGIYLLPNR

[11] = system: Hepatitis C virus; assay: Antiviral activity against HCV genotype 4a ED43 infected in human HuH7.5 cells assessed as reduction in viral RNA at 0.01 to 10 uM incubated for 3 days by qRT-PCR analysis; assay type: functional, organism-based; details: Hepacivirus hominis, subtype 4a ED43
Outline: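 Huh7.5-4a replicon cells treated with serial dilutions or DMSO; (+) strand HCV RNA quantified by RT-qPCR, normalized to housekeeping gene YWHAZ mRNA, expressed as percentage of solvent-treated control.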

[12] = Selectivity index, ratio of CC50 for human Huh5.2 cells to EC50 for DENV2 16681; assay type: toxicity; details: read-out: Ratio CC50/EC50
[13] = system: dengue virus type 2; assay: Antiviral activity against DENV 2 16681 infected in human HuH7 cells assessed as reduction in viral replication incubated for 3 days by luciferase reporter gene assay; assay type: functional, organism-based; details: Dengue virus, 16681, Huh-7, 72 h; outline: as §2
[14] = Selectivity index, ratio of CC50 for human Huh5.2 cells to EC50 for HCV genotype 3a S52; assay type: toxicity; details: read-out: Ratio CC50/EC50; outline: as §1
[15] = system: Hepatitis C virus; assay: Antiviral activity against HCV genotype 3a S52 infected in human HuH7.5 cells assessed as reduction in viral replication incubated for 3 days by luciferase reporter gene assay; assay type: functional, organism-based, Hepacivirus hominis; details: subtype 3a S52, Huh7.5, 72 h; outline: as §2
[16] = system: Hepatitis C virus; assay: Antiviral activity against HCV genotype 4a ED43 infected in human HuH7.5 cells assessed as reduction in viral NS5A expression at 2 to 5 uM incubated for 3 days by immunofluorescence assay; assay type: functional, organism-based; details: Hepacivirus hominis, subtype 4a ED43
Outline: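 Huh7.5-4a replicon cells given serial compound dilutions or DMSO; HCV NS5A detected by indirect immunofluorescence, nuclei stained with propidium iodide as viability control, confocal imaging.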

[17] = Selectivity index, ratio of CC50 for rat L6 cells to EC50 for Trypanosoma cruzi strain CL Brener epimastigotes; assay type: toxicity; details: read-out: Ratio CC50/EC50
[18] = biological target: T1, Nonstructural protein 5A (Hepatitis C virus, UniProt Q5L478); assay: Inhibition of HCV genotype 1b NS5A; design: species or system Hepatitis C virus subtype 1b
T1 sequence (Q5L478 whole entry): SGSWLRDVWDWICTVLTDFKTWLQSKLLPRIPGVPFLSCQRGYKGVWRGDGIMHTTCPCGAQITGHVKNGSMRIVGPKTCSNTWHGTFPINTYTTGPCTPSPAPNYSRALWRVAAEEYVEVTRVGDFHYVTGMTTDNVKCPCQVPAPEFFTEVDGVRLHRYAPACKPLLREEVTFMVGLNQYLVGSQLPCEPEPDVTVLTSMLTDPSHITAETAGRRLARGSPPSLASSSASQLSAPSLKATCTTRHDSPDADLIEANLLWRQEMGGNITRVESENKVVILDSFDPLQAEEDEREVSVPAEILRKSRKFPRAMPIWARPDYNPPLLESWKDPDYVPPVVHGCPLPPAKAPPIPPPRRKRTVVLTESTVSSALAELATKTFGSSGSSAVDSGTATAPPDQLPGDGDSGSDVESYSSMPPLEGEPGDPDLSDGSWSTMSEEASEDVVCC

[19] = Inhibition of HCV genotype 1b NS3/4A protease; design: species or system Hepatitis C virus subtype 1b

| SMILES | EC50 [1] [nM] | EC90 [1] [nM] | CC50 at 72 h [2] [µM] | selectivity ratio [3] | selectivity ratio [4] | EC50 [5] [nM] | CC50 at 144 h [6] [µM] | EC50 [7] [µM] | selectivity ratio [8] | EC50 [9] [nM] | selectivity ratio [17] | EC90 [7] [µM] | further results |
| --- | --- | --- | --- | --- | --- | --- | --- | --- | --- | --- | --- | --- | --- |
| O=C(CN1C(=O)CNC2(CCCCCC2)C1=O)NO | 1870 | 2530 | – | – | – | – | – | – | – | – | – | – | – |
| CN1C(=O)N(CC(=O)NO)C(=O)C12CCc1ccccc12 (stereo unspecified) | 1220 | 1930 | 26.9 | 19 | 128 | 210 | 550 | > 30 | 451 | 1410 | – | – | – |
| CC(C)OC(=O)[C@H](C)N[P@](=O)(OC[C@H]1O[C@@H](n2ccc(=O)[nH]c2=O)[C@](C)(F)[C@@H]1O)Oc1ccccc1 [SOFOSBUVIR] | – | – | – | – | – | – | – | – | – | – | – | – | EC50 [10]: 102 nM |
| O=C(CN1C(=O)NC2(CCCCc3ccccc32)C1=O)NO (stereo unspecified) | 400 | 520 | 198 | 794 | 1980 | 100 | 125 | > 30 | 313 | 250 | – | – | Activity [11]: Active; selectivity ratio [12]: 12; EC50 [13]: 16.3 µM; selectivity ratio [14]: 2480; EC50 [15]: 80 nM; Activity [16]: Active |
| O=C(CN1C(=O)N(Cc2ccccc2)C2(CCCCc3ccccc32)C1=O)NO (stereo unspecified) | 13 | 18 | 5.45 | 5 | 45 | 120 | 7.85 | 0.495 | 604 | 1000 | 16 | 0.94 | – |
| COC(=O)N[C@H](C(=O)N1CCC[C@H]1c1nc(-c2ccc(-c3ccc(-c4c[nH]c([C@@H]5CCCN5C(=O)[C@@H](NC(=O)OC)C(C)C)n4)cc3)cc2)c[nH]1)C(C)C [DACLATASVIR] | – | – | – | – | – | – | – | – | – | – | – | – | EC50 [18]: 2 pM |
| CN1C(=O)N(CC(=O)NO)C(=O)C12CCCc1ccccc12 (stereo unspecified) | 1910 | 4690 | 143 | 99 | 682 | 210 | 28.2 | 27.6 | 15 | 1450 | 1 | 42.1 | Activity [11]: Active |
| O=C(CN1C(=O)NC2(CCCc3ccccc32)C1=O)NO (stereo unspecified) | 710 | 1270 | > 200 | > 142 | > 526 | 380 | 419 | > 30 | 590 | 1410 | – | > 30 | selectivity ratio [12]: > 3; EC50 [13]: 61.5 µM; selectivity ratio [14]: > 84; EC50 [15]: 2370 nM |
| O=C(CN1C(=O)NC2(CCc3ccccc32)C1=O)NO (stereo unspecified) | 440 | 800 | > 200 | > 68 | > 345 | 580 | 268 | > 30 | 609 | 2920 | – | > 30 | selectivity ratio [12]: > 2; EC50 [13]: 96.3 µM; selectivity ratio [14]: > 67; EC50 [15]: 2970 nM |
| CN1C(=O)N(CC(=O)NO)C(=O)C12CCCCc1ccccc12 (stereo unspecified) | 230 | 300 | 112 | 95 | 1020 | 110 | 16.4 | 10.6 | 71 | 1180 | 2 | 15.3 | – |
| O=C(CN1C(=O)N(Cc2ccccc2)C2(CCc3ccccc32)C1=O)NO (stereo unspecified) | 101 | 192 | 7.53 | 34 | 54 | 140 | 6.27 | 1.7 | 62 | 220 | 4 | 3.01 | – |
| O=C1Cn2c(cc3ccccc32)C(=O)N1O | – | – | > 200 | > 1.6 | – | – | – | – | – | 126000 | – | – | – |
| COc1c(-c2ccc3cc(NS(C)(=O)=O)ccc3c2)cc(-n2ccc(=O)[nH]c2=O)cc1C(C)(C)C [DASABUVIR] | – | – | – | – | – | – | – | – | – | – | – | – | EC50 [10]: 1.8 nM |
| O=C1NC(=O)C2(CCc3ccccc32)N1 (stereo unspecified) | > 50000 | – | > 10 | – | – | – | > 500 | > 500 | – | > 10000 | – | – | – |
| O=C(CN1C(=O)N(Cc2ccccc2)C2(CCCc3ccccc32)C1=O)NO (stereo unspecified) | 50 | 77 | 8.9 | 28 | 127 | 70 | 3.17 | 0.96 | 63 | 320 | 3 | 1.71 | – |
| CC[C@@H]1[C@@H]2CN(C(=O)[C@H](C(C)(C)C)NC(=O)O[C@@H]3C[C@H]3CCCCC(F)(F)c3nc4ccc(OC)cc4nc3O2)[C@@H]1C(=O)N[C@]1(C(=O)NS(=O)(=O)C2(C)CC2)C[C@H]1C(F)F | – | – | – | – | – | – | – | – | – | – | – | – | EC50 [19]: 3.3 nM |
